Measurements as given in ChEMBL document CHEMBL1817556, “Substituted lactam and cyclic azahemiacetals modulate Pseudomonas aeruginosa quorum sensing” (Bioorg Med Chem, 2011).

How the values were obtained:
[1] = target: 3-(3-hydroxydecanoyloxy)decanoate synthase (Pseudomonas aeruginosa (strain ATCC 15692 / PAO1 / 1C / PRS 101 / LMG12228)) (UniProt Q51559); assay: Modulation of Pseudomonas aeruginosa lacZ-fused rhlA expressed in Escherichia coli DH5alpha co-expressing Ptac-rhlR assessed as C4-AHL-induced effect at 0.20 mM after 4 hrs by beta-galactosidase assay relative to control
Procedure, shortened: (§1)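 rhl reporter: E. coli DH5α carrying pECP61.5 (Ptac-rhlR, PrhlA-lacZ) was grown overnight in LB with ampicillin (100 μg/ml) only, then diluted to OD600 0.150. It was induced with 1 mM IPTG, and 2 μM C4-HSL plus compound or DMSO were added at OD600 1.0. Cultures were shaken 4 h at 37 °C. β-Galactosidase activity was read in Miller units as % of the solvent sample. Triplicates per biological replicate, at least two repeats; paired two-tailed t-test.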

[2] = target: 3-(3-hydroxydecanoyloxy)decanoate synthase (Pseudomonas aeruginosa (strain ATCC 15692 / PAO1 / 1C / PRS 101 / LMG12228)) (UniProt Q51559); assay: Modulation of Pseudomonas aeruginosa lacZ-fused rhlA expressed in Escherichia coli DH5alpha co-expressing Ptac-rhlR assessed as C4-AHL-induced effect at 0.61 mM after 4 hrs by beta-galactosidase assay relative to control
Procedure, shortened: (§2)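 E. coli DH5α carrying pECP61.5 (Ptac-rhlR, PrhlA-lacZ), grown overnight in LB with ampicillin 100 μg/ml and diluted to OD600 0.150. At OD600 1.0, 1 mM IPTG, 2 μM C4-HSL and compound or DMSO were added. Cultures were shaken 4 h at 37 °C, then β-galactosidase was read in Miller units. Activity is % of solvent sample, from triplicates per biological replicate, with at least two repeats.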

[3] = target: 3-(3-hydroxydecanoyloxy)decanoate synthase (Pseudomonas aeruginosa (strain ATCC 15692 / PAO1 / 1C / PRS 101 / LMG12228)) (UniProt Q51559); assay: Modulation of Pseudomonas aeruginosa lacZ-fused rhlA expressed in Escherichia coli DH5alpha co-expressing Ptac-rhlR assessed as C4-AHL-induced effect at 0.40 mM after 4 hrs by beta-galactosidase assay relative to control; procedure, shortened: as §1
[4] = target: T1, Acyl-homoserine-lactone synthase (Pseudomonas aeruginosa (strain ATCC 15692 / PAO1 / 1C / PRS 101 / LMG12228)) (UniProt P33883); assay: Modulation of Pseudomonas aeruginosa lacZ-fused lasI expressed in Escherichia coli DH5alpha co-expressing pBAD-lasR assessed as 3-oxo-C12-AHL-induced effect at 0.81 mM after 3 hrs by beta-galactosidase assay relative to control
T1 sequence (whole entry): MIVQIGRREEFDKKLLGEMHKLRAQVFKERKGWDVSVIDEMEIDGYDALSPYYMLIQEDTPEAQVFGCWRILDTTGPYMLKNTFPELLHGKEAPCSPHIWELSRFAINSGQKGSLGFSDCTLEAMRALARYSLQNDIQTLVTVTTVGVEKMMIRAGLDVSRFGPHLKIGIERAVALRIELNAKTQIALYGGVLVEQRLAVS
Procedure, shortened: (§3)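 E. coli DH5α carrying pSC11 (PlasI-lacZ translational fusion) and pJN105L (PBAD-lasR) was grown overnight in LB with ampicillin (100 μg/ml) and gentamicin (15 μg/ml), then diluted to OD600 0.150. Arabinose (0.2% w/v), 3-oxo-C12-AHL (2 μM) and test compound or DMSO were added. Cultures were shaken 3 h at 37 °C. β-Galactosidase activity was read in Miller units and expressed as % of the solvent sample. Triplicates per biological replicate, repeated at least twice; paired two-tailed t-test.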

[5] = target: T1, Acyl-homoserine-lactone synthase (Pseudomonas aeruginosa (strain ATCC 15692 / PAO1 / 1C / PRS 101 / LMG12228)); assay: Modulation of Pseudomonas aeruginosa lacZ-fused lasI expressed in Escherichia coli DH5alpha co-expressing pBAD-lasR assessed as 3-oxo-C12-AHL-induced effect at 0.20 mM after 3 hrs by beta-galactosidase assay relative to control; procedure, shortened: as §3
[6] = target: T1, Acyl-homoserine-lactone synthase (Pseudomonas aeruginosa (strain ATCC 15692 / PAO1 / 1C / PRS 101 / LMG12228)); assay: Modulation of Pseudomonas aeruginosa lacZ-fused lasI expressed in Escherichia coli DH5alpha co-expressing pBAD-lasR assessed as 3-oxo-C12-AHL-induced effect at 0.61 mM after 3 hrs by beta-galactosidase assay relative to control; procedure, shortened: as §3
[7] = target: 3-(3-hydroxydecanoyloxy)decanoate synthase (Pseudomonas aeruginosa (strain ATCC 15692 / PAO1 / 1C / PRS 101 / LMG12228)) (UniProt Q51559); assay: Modulation of Pseudomonas aeruginosa lacZ-fused rhlA expressed in Escherichia coli DH5alpha co-expressing Ptac-rhlR assessed as C4-AHL-induced effect at 0.81 mM after 4 hrs by beta-galactosidase assay relative to control; procedure, shortened: as §2
[8] = target: T1, Acyl-homoserine-lactone synthase (Pseudomonas aeruginosa (strain ATCC 15692 / PAO1 / 1C / PRS 101 / LMG12228)); assay: Modulation of Pseudomonas aeruginosa lacZ-fused lasI expressed in Escherichia coli DH5alpha co-expressing pBAD-lasR assessed as 3-oxo-C12-AHL-induced effect at 0.40 mM after 3 hrs by beta-galactosidase assay relative to control; procedure, shortened: as §3
[9] = target: T1, Acyl-homoserine-lactone synthase (Pseudomonas aeruginosa (strain ATCC 15692 / PAO1 / 1C / PRS 101 / LMG12228)); assay: Modulation of Pseudomonas aeruginosa lacZ-fused lasI expressed in Escherichia coli DH5alpha co-expressing pBAD-lasR assessed as 3-oxo-C12-AHL-induced effect at 0.19 mM after 3 hrs by beta-galactosidase assay relative to control; procedure, shortened: as §3
[10] = target: T1, Acyl-homoserine-lactone synthase (Pseudomonas aeruginosa (strain ATCC 15692 / PAO1 / 1C / PRS 101 / LMG12228)); assay: Modulation of Pseudomonas aeruginosa lacZ-fused lasI expressed in Escherichia coli DH5alpha co-expressing pBAD-lasR assessed as 3-oxo-C12-AHL-induced effect at 0.58 mM after 3 hrs by beta-galactosidase assay relative to control; procedure, shortened: as §3
[11] = target: T1, Acyl-homoserine-lactone synthase (Pseudomonas aeruginosa (strain ATCC 15692 / PAO1 / 1C / PRS 101 / LMG12228)); assay: Modulation of Pseudomonas aeruginosa lacZ-fused lasI expressed in Escherichia coli DH5alpha co-expressing pBAD-lasR assessed as 3-oxo-C12-AHL-induced effect at 0.77 mM after 3 hrs by beta-galactosidase assay relative to control; procedure, shortened: as §3
[12] = target: 3-(3-hydroxydecanoyloxy)decanoate synthase (Pseudomonas aeruginosa (strain ATCC 15692 / PAO1 / 1C / PRS 101 / LMG12228)) (UniProt Q51559); assay: Modulation of Pseudomonas aeruginosa lacZ-fused rhlA expressed in Escherichia coli DH5alpha co-expressing Ptac-rhlR assessed as C4-AHL-induced effect at 0.39 mM after 4 hrs by beta-galactosidase assay relative to control; procedure, shortened: as §1
[13] = target: T1, Acyl-homoserine-lactone synthase (Pseudomonas aeruginosa (strain ATCC 15692 / PAO1 / 1C / PRS 101 / LMG12228)); assay: Modulation of Pseudomonas aeruginosa lacZ-fused lasI expressed in Escherichia coli DH5alpha co-expressing pBAD-lasR assessed as 3-oxo-C12-AHL-induced effect at 0.39 mM after 3 hrs by beta-galactosidase assay relative to control; procedure, shortened: as §3
[14] = target: 3-(3-hydroxydecanoyloxy)decanoate synthase (Pseudomonas aeruginosa (strain ATCC 15692 / PAO1 / 1C / PRS 101 / LMG12228)) (UniProt Q51559); assay: Modulation of Pseudomonas aeruginosa lacZ-fused rhlA expressed in Escherichia coli DH5alpha co-expressing Ptac-rhlR assessed as C4-AHL-induced effect at 0.19 mM after 4 hrs by beta-galactosidase assay relative to control; procedure, shortened: as §1
[15] = target: 3-(3-hydroxydecanoyloxy)decanoate synthase (Pseudomonas aeruginosa (strain ATCC 15692 / PAO1 / 1C / PRS 101 / LMG12228)) (UniProt Q51559); assay: Modulation of Pseudomonas aeruginosa lacZ-fused rhlA expressed in Escherichia coli DH5alpha co-expressing Ptac-rhlR assessed as C4-AHL-induced effect at 0.58 mM after 4 hrs by beta-galactosidase assay relative to control; procedure, shortened: as §2
[16] = target: 3-(3-hydroxydecanoyloxy)decanoate synthase (Pseudomonas aeruginosa (strain ATCC 15692 / PAO1 / 1C / PRS 101 / LMG12228)) (UniProt Q51559); assay: Modulation of Pseudomonas aeruginosa lacZ-fused rhlA expressed in Escherichia coli DH5alpha co-expressing Ptac-rhlR assessed as C4-AHL-induced effect at 0.77 mM after 4 hrs by beta-galactosidase assay relative to control; procedure, shortened: as §2

Activity [1] | Activity [2] | Activity [3] | Activity [4] | Activity [5] | Activity [6] | Activity [7] | Activity [8] | Activity [9] | Activity [10] | Activity [11] | Activity [12] | Activity [13] | Activity [14] | Activity [15] | Activity [16] | Compound
132% | 148% | 129% | 68% | 96% | 79% | 161% | 78% | – | – | – | – | – | – | – | – | CCCCCCSC[C@H]1NC(=O)[C@H](O)[C@@H]1O
– | – | – | – | – | – | – | – | 74% | 57% | 47% | 80% | 65% | 93% | 100% | 99% | CCCCCCCCCSC[C@@H]1CCC(O)N1 (mixture of isomers)
